From ChEMBL document CHEMBL2412970, “Synthesis and anticancer activity of 2,4-disubstituted furo[3,2-b]indole derivatives” (Eur J Med Chem, 2013)

Key:
[1] = Cytotoxicity against human Hep3B cells after 48 hrs by MTT assay; type: functional, cell-based, Hep 3B2
[2] = test system: Detroit 551; assay: Cytotoxicity against human Detroit 551 cells after 48 hrs by MTT assay; type: cell-based; conditions: Detroit 551, 48 h
[3] = test system: COLO 205; assay: Cytotoxicity against human COLO205 cells after 48 hrs by MTT assay; type: functional, cell-based; conditions: COLO 205, 48 h
In short: (§1)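 Cells were treated with a range of concentrations for 48 h. Viability was read by MTT: formazan was dissolved in DMSO and absorbance read at 570 nm. Untreated or 0.1% DMSO cells served as control. Data are mean from three independent experiments. HL-60, H460 and COLO 205 were kept in RPMI-1640 with 10% FBS and penicillin/streptomycin.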

[4] = Cytotoxicity against human H460 cells after 48 hrs by MTT assay; type: functional, cell-based; conditions: NCI-H460, 48 h; in short: as §1
[5] = test system: A498; assay: Cytotoxicity against human A498 cells after 48 hrs by MTT assay; type: functional, cell-based; conditions: A498, 48 h
[6] = test system: HL-60; assay: Cytotoxicity against human HL60 cells after 48 hrs by MTT assay; type: functional, cell-based; conditions: HL-60, 48 h; in short: as §1
[7] = test system: A498; assay: Ratio of YC-1 IC50 to compound IC50 for human A498 cells after 48 hrs by MTT assay; type: functional

SMILES | IC50 [1] [µM] | IC50 [2] [µM] | IC50 [3] [µM] | IC50 [4] [µM] | IC50 [5] [µM] | IC50 [6] [µM] | Ratio IC50 [7]
COc1cccc(Cn2c3ccccc3c3oc(CO)cc32)c1 | 31.9 | > 50 | 31.9 | 52 | 0.33 | 35.4 | –
COC(=O)c1cc2c(o1)c1ccccc1n2Cc1ccc(C(=O)OC)[se]1 | > 25 | > 25 | > 50 | > 25 | > 50 | > 25 | –
COc1ccccc1Cn1c2ccccc2c2oc(CO)cc21 | 24.6 | 60.5 | 28.3 | 30.8 | 4.3 | 13.3 | –
COC(=O)c1cc2c(o1)c1ccccc1n2Cc1cccc(F)c1 | > 50 | > 50 | > 50 | > 50 | > 50 | > 50 | –
COC(=O)c1cc2[nH]c3ccccc3c2o1 | > 50 | > 50 | > 50 | > 50 | > 50 | > 50 | –
CCn1c2ccccc2c2oc(C(=O)O)cc21 | > 50 | > 50 | > 50 | > 50 | > 50 | > 50 | –
O=C(O)c1cc2c(o1)c1ccccc1n2Cc1ccccc1 | > 50 | > 50 | > 50 | > 50 | > 50 | > 50 | –
Cn1c2ccccc2c2oc(CO)cc21 | > 50 | > 50 | > 50 | 50 | 4.6 | > 50 | –
CCn1c2ccccc2c2oc(C(=O)OC)cc21 | > 50 | > 50 | > 50 | > 50 | > 50 | > 50 | –
OCc1cc2c(o1)c1ccccc1n2Cc1cccc(Cl)c1 | 29.8 | > 50 | 26.4 | 50 | 1.1 | 14.7 | –
COC(=O)c1cc2c(o1)c1ccccc1n2Cc1ccc(OC)cc1 | 58.6 | > 50 | > 50 | > 50 | > 50 | > 50 | –
OCc1cc2c(o1)c1ccccc1n2Cc1ccc2c(c1)OCO2 | > 50 | > 50 | > 50 | > 50 | 0.27 | > 50 | –
OCc1cc2c(o1)c1ccccc1n2Cc1ccc(F)cc1 | 44.2 | > 50 | 35.9 | 36.7 | 0.69 | > 50 | –
Cn1c2ccccc2c2oc(C(=O)O)cc21 | > 50 | > 50 | > 50 | > 50 | > 50 | > 50 | –
COC(=O)c1cc2c(o1)c1ccccc1n2Cc1cccc(Cl)c1 | > 50 | > 50 | > 50 | > 50 | > 50 | > 50 | –
COC(=O)c1cc2c(o1)c1ccccc1n2C | > 50 | > 50 | > 50 | 50 | > 50 | > 50 | –
OCc1cc2c(o1)c1ccccc1n2Cc1ccc(Cl)cc1 | 36.2 | 44.4 | 8.1 | 31.3 | 0.79 | 38.9 | –
O=C(O)c1cc2[nH]c3ccccc3c2o1 | > 50 | > 50 | > 50 | > 50 | > 50 | > 50 | –
COC(=O)c1cc2c(o1)c1ccccc1n2Cc1ccccc1Cl | > 50 | > 50 | > 25 | > 50 | > 50 | > 50 | –
COC(=O)c1cc2c(o1)c1ccccc1n2Cc1cccc(OC)c1 | > 50 | > 50 | > 50 | > 50 | > 50 | > 50 | –
OCc1cc2c(o1)c1ccccc1n2Cc1ccc(CO)s1 | > 50 | > 50 | > 50 | > 50 | 0.69 | > 50 | –

SMILES | IC50 [1] [µM] | IC50 [2] [µM] | IC50 [3] [µM] | IC50 [4] [µM] | IC50 [5] [µM] | IC50 [6] [µM] | Ratio IC50 [7]
COC(=O)c1ccc(Cn2c3ccccc3c3oc(C(=O)OC)cc32)cc1 | > 50 | > 50 | > 50 | > 50 | > 50 | > 50 | –
OCc1cccc(Cn2c3ccccc3c3oc(CO)cc32)c1 | 50 | > 50 | > 50 | > 50 | 0.37 | > 50 | –
COC(=O)c1cc2c(o1)c1ccccc1n2Cc1ccc(Cl)cc1 | > 50 | > 50 | > 50 | > 50 | > 50 | > 50 | –
OCc1ccc(Cn2c3ccccc3c3oc(CO)cc32)cc1 | > 50 | > 50 | > 50 | > 50 | 0.47 | > 50 | –
OCc1cc2c(o1)c1ccccc1n2Cc1ccccc1 | 50 | > 50 | 30.6 | > 50 | 0.24 | > 50 | 1.5
COC(=O)c1cc2c(o1)c1ccccc1n2Cc1ccc(F)cc1 | > 50 | > 50 | > 50 | > 50 | > 50 | > 50 | –
COC(=O)c1cc2c(o1)c1ccccc1n2Cc1ccc(C(=O)OC)s1 | > 50 | > 50 | > 50 | > 50 | > 50 | > 50 | –
COc1ccc(Cn2c3ccccc3c3oc(CO)cc32)cc1 | 45.9 | > 50 | 29.8 | 42.9 | 0.36 | 54.5 | –
COC(=O)c1cc2c(o1)c1ccccc1n2Cc1ccccc1OC | 50 | > 50 | 32.9 | > 50 | > 50 | 25.1 | –
CCn1c2ccccc2c2oc(CO)cc21 | > 50 | > 50 | > 50 | 50 | 3.7 | > 50 | –
OCc1cc2c(o1)c1ccccc1n2Cc1ccc(CO)[se]1 | > 50 | > 50 | > 50 | > 50 | 0.23 | > 50 | 1.5
COC(=O)c1cc2c(o1)c1ccccc1n2Cc1ccc2c(c1)OCO2 | > 50 | > 50 | > 50 | > 50 | > 50 | > 50 | –
OCc1cc2c(o1)c1ccccc1n2Cc1ccccc1Cl | 43.1 | > 50 | 26.7 | 30.5 | 5.5 | 16.8 | –
COC(=O)c1cccc(Cn2c3ccccc3c3oc(C(=O)OC)cc32)c1 | 50 | > 50 | > 50 | > 50 | > 50 | 16.5 | –
OCc1cc2[nH]c3ccccc3c2o1 | > 50 | > 50 | > 50 | > 50 | 21.8 | > 50 | –
OCc1ccc(-c2nn(Cc3ccccc3)c3ccccc23)o1 | – | – | – | – | 0.37 | – | –
COC(=O)c1cc2c(o1)c1ccccc1n2Cc1ccccc1 | > 50 | > 50 | > 50 | > 50 | > 50 | > 50 | –
COC(=O)c1ccc(Cn2c3ccccc3c3oc(C(=O)OC)cc32)o1 | > 50 | > 50 | > 50 | > 50 | > 50 | 50 | –
OCc1cc2c(o1)c1ccccc1n2Cc1cccc(F)c1 | 44 | > 50 | > 50 | 50 | 0.59 | 25 | –
COC(=O)c1cc2c(o1)c1ccccc1n2Cc1ccccc1F | > 50 | > 50 | > 50 | > 50 | > 50 | > 50 | –
OCc1cc2c(o1)c1ccccc1n2Cc1ccccc1F | 50 | > 50 | 40.9 | > 50 | 0.43 | > 50 | –
